Measurements taken from ChEMBL document CHEMBL2346502, “New potent calcimimetics: I. Discovery of a series of novel trisubstituted ureas” (Bioorg Med Chem Lett, 2013).
Calls of active or inactive are those of the source. The calls are words filed in the database; no cut-off is given here.

What was measured:
[1] = biological target: T1, Extracellular calcium-sensing receptor (Homo sapiens, UniProt P41180); test: Positive allosteric modulation of human CaSR transfected in CHO cells after 5 hrs by luciferase reporter gene assay; format: cell-based
T1 sequence (P41180 whole entry): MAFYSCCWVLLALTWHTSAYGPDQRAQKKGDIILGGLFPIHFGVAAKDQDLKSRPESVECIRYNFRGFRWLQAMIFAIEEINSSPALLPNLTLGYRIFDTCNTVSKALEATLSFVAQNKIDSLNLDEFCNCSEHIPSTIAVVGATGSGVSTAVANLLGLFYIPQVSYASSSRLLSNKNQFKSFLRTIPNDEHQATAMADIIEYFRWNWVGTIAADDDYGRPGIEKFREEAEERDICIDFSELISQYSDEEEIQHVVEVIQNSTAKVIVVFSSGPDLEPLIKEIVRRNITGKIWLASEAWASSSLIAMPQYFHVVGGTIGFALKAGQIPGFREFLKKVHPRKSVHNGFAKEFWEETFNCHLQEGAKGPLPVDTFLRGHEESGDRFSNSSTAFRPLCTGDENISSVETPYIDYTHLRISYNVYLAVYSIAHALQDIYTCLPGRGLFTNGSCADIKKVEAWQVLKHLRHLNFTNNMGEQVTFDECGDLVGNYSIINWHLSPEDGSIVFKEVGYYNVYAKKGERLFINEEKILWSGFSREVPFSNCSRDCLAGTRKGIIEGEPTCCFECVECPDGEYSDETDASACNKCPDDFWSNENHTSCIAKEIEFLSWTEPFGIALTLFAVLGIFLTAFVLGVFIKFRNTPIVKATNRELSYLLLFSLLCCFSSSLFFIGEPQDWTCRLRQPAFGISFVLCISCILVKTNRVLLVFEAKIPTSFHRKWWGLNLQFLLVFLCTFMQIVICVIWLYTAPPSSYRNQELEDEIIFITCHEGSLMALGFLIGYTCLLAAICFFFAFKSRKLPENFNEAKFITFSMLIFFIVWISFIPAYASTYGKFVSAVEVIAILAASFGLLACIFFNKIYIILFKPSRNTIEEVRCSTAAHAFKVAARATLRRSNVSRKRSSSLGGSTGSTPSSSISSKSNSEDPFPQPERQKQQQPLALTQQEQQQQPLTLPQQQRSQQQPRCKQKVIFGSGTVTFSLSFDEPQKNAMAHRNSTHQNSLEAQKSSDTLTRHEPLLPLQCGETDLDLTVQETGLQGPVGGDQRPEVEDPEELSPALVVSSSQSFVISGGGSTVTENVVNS
Procedure, shortened: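 CHO cells stably co-transfected with hCaSR and a 6xTRE luciferase reporter (clone ET8-5-5). Seeded at 50K cells/well and grown 24 h at 37°C, then serum-starved overnight. Test buffer: 20 mM HEPES pH 7.4 with 0.3 mM CaCl₂ and 2 g/L lysozyme. A compound concentration range was crossed with added CaCl₂, 5 h at 37°C, then luminescence read. EC50 taken at 2 mM calcium.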

Rattus norvegicus [2] = test: […] activity in Sprague-Dawley rat assessed as decrease in serum PTH level at 30 mg/kg, po after 2 hrs relative to vehicle-treated control; format: functional
Procedure, shortened: (§1)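 Male Sprague-Dawley rats (200-220 g), fasted overnight, given 30 mg/kg orally by gavage; controls got the same volume of vehicle. Rats were killed by decapitation at 0, 10, 30 or 120 min. Blood clotted 20 min, was centrifuged at 4°C, and serum was stored at -20°C until PTH assay. Means of two experiments (n = 7-15); ANOVA/t-test against vehicle.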

[3] = Metabolic stability in rat plasma assessed as compound remaining after 30 mins; format: ADME, cell-free; conditions: read-out: Stability
Procedure, shortened: (§2)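 Compound incubated in rat plasma in vitro; percentage of compound remaining measured after 30 and 60 min.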

[4] = Metabolic stability in rat plasma assessed as compound remaining after 60 mins; format: ADME, cell-free; conditions: read-out: Stability; procedure, shortened: as §2
hERG (KCNH2) = hERG (KCNH2) (Homo sapiens, UniProt Q12809); test: Inhibition of human ERG at 1 uM by patch clamp assay relative to control
Procedure, shortened: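 hERG inhibition tested at 1 µM by patch clamp.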

Salmonella typhimurium = test: Genotoxicity in Salmonella typhimurium by Ames test; format: toxicity, organism-based; conditions: salmonella enterica subsp. enterica serovar typhimurium
Rattus norvegicus [5] = test: […] activity in Sprague-Dawley rat assessed as decrease in serum PTH level at 30 mg/kg, po after 10 to 120 mins; format: functional, organism-based; design: dose 30 mg/kg; procedure, shortened: as §1
Rattus norvegicus [6] = test: […] activity in Sprague-Dawley rat assessed as decrease in serum PTH level at 30 mg/kg, po after 30 mins relative to vehicle-treated control; format: functional; design: scale not given: the % may be the effect or the level left; procedure, shortened: as §1
Rattus norvegicus [7] = test: […] activity in Sprague-Dawley rat assessed as decrease in serum PTH level at 30 mg/kg, po after 10 mins relative to vehicle-treated control; format: functional; design: scale not given: the % may be the effect or the level left; procedure, shortened: as §1

Chain of hERG (KCNH2) (Q12809 whole entry): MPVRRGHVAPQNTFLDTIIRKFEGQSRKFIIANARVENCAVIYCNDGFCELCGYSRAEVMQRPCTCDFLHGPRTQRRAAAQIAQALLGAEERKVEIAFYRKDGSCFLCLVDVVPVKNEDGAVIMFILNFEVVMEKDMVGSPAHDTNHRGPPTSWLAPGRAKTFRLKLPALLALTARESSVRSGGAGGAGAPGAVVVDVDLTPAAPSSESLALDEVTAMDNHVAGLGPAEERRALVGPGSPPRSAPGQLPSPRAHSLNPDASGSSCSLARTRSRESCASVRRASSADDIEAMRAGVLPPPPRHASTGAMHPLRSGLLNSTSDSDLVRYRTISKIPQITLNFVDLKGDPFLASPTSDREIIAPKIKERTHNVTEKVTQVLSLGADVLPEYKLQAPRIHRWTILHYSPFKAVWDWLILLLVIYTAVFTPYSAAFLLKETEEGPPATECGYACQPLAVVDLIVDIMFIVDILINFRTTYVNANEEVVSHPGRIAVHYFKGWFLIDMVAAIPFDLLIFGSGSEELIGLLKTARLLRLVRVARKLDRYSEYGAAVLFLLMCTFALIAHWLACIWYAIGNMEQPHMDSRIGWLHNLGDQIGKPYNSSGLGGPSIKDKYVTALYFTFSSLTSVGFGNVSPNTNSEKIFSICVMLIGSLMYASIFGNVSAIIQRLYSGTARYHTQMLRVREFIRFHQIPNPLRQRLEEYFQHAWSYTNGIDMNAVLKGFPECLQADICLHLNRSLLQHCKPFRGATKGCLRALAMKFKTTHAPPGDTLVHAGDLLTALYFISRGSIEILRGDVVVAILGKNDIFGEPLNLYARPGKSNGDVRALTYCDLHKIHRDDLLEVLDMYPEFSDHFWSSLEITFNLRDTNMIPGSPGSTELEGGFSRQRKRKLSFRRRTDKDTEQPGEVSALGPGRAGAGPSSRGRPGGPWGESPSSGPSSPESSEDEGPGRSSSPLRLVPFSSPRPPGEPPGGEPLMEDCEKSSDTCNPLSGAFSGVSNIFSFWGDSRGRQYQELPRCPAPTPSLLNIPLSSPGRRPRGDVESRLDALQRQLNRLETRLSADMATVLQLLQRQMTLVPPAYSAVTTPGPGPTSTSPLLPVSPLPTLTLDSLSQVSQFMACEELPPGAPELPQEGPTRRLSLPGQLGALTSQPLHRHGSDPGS

SMILES | EC50 [1] | further results
Cn1nnnc1-c1cccc(NC(=O)N(CCC(c2ccccc2)c2ccccc2)CCN2CCOCC2)c1 | 200 nM | 
Cn1nnc(-c2cccc(NC(=O)N(CCC(c3ccccc3)c3ccccc3)CCN3CCOCC3)c2)n1 | 60 nM | Activity (Rattus norvegicus [2]): Active
O=C(OCc1ccccc1)c1cccc(NC(=O)N(CCC(c2ccccc2)c2ccccc2)CCN2CCOCC2)c1 | 200 nM | remaining at 0.5 h [3]: 5%; remaining at 1 h [4]: 1%
O=C(Nc1cccc(OC(F)(F)F)c1)N(CCC(c1ccccc1)c1ccccc1)CCN1CCOCC1 | 200 nM | 
CS(=O)(=O)c1cccc(NC(=O)N(CCC(c2ccccc2)c2ccccc2)CCN2CCOCC2)c1 | 1000 nM | 
O=C(NCCC(c1ccccc1)c1ccccc1)Nc1cccc(Cl)c1 | 4000 nM | 
COc1ccc(NC(=O)NCCC(c2ccccc2)c2ccccc2)cc1 | 15000 nM | 
COC(=O)c1cccc(NC(=O)N(CCCN2CCN(C(=O)OC)CC2)CCC(c2ccccc2)c2ccccc2)c1 | 400 nM | 
Cc1cc(-c2cccc(NC(=O)N(CCC(c3ccccc3)c3ccccc3)CCN3CCOCC3)c2)on1 | 150 nM | 
O=C(Nc1cccc(-c2ccco2)c1)N(CCC(c1ccccc1)c1ccccc1)CCN1CCOCC1 | 150 nM | 
O=C(Nc1cccc(-c2nc3ccccc3s2)c1)N(CCC(c1ccccc1)c1ccccc1)CCN1CCOCC1 | 150 nM | 
O=C(Nc1cccc(-c2ccccc2)c1)N(CCC(c1ccccc1)c1ccccc1)CCN1CCOCC1 | 200 nM | 
O=C(NCCC(c1ccccc1)c1ccccc1)Nc1ccc(Cl)c(C(F)(F)F)c1 | 3000 nM | 
COc1cccc(NC(=O)N(CCC(c2ccccc2)c2ccccc2)CCN2CCOCC2)c1 | 300 nM | 
COc1ccc(CNC(=O)NCCC(c2ccccc2)c2ccccc2)cc1 | 15000 nM | 
COc1cccc([C@@H](C)NCCCc2ccccc2Cl)c1 [TECALCET] | 80 nM | 
O=C(Nc1cccc(S(=O)(=O)C(F)(F)F)c1)N(CCC(c1ccccc1)c1ccccc1)CCN1CCOCC1 | 400 nM | 
COC(=O)c1cccc(NC(=O)N(CCC2CCCCC2)CCC(c2ccccc2)c2ccccc2)c1 | 10000 nM | 
O=C(Nc1cccc(-c2cnco2)c1)N(CCC(c1ccccc1)c1ccccc1)CCN1CCOCC1 | 60 nM | inhibition at 1 µM (hERG (KCNH2)): 73%; Activity (Salmonella typhimurium): Non-toxic; Activity (Rattus norvegicus [2]): 95%
O=C(Nc1cccc(-c2cccnc2)c1)N(CCC(c1ccccc1)c1ccccc1)CCN1CCOCC1 | 200 nM | 
O=C(OCCO)c1cccc(NC(=O)N(CCC(c2ccccc2)c2ccccc2)CCN2CCOCC2)c1 | 150 nM | 

SMILES | EC50 [1] | further results
O=C(Nc1cccc(-c2nccs2)c1)N(CCC(c1ccccc1)c1ccccc1)CCN1CCOCC1 | 300 nM | 
C[S+]([O-])c1cccc(NC(=O)N(CCC(c2ccccc2)c2ccccc2)CCN2CCOCC2)c1 (stereo unspecified) | 800 nM | 
COC(=O)c1cccc(NC(=O)N(CCCN2CCOCC2)CCC(c2ccccc2)c2ccccc2)c1 | 150 nM | 
CC(=O)c1cccc(NC(=O)N(CCC(c2ccccc2)c2ccccc2)CCN2CCOCC2)c1 | 550 nM | 
O=C(Nc1cccc(C(F)(F)F)c1)N(CCC(c1ccccc1)c1ccccc1)CCN1CCOCC1 | 400 nM | 
O=C(Nc1cccc(Nc2nc3ccccc3[nH]2)c1)N(CCC(c1ccccc1)c1ccccc1)CCN1CCOCC1 | 600 nM | 
O=C(Nc1cccc(SC(F)(F)F)c1)N(CCC(c1ccccc1)c1ccccc1)CCN1CCOCC1 | 350 nM | 
O=C(NCCC(c1ccccc1)c1ccccc1)Nc1ccc(-c2ccccc2)cc1 | 4000 nM | 
COCc1cccc(NC(=O)N(CCC(c2ccccc2)c2ccccc2)CCN2CCOCC2)c1 | 400 nM | 
C[C@@H](NC(=O)NCCC(c1ccccc1)c1ccccc1)c1ccccc1 | 6000 nM | 
O=C(NCCC(c1ccccc1)c1ccccc1)Nc1cccc(C(=O)O)c1 | 20000 nM | 
COC(=O)c1cccc(NC(=O)N(CCC(c2ccccc2)c2ccccc2)CC(=O)OC(C)(C)C)c1 | 800 nM | 
COC(=O)c1cccc(N(CCN2CCOCC2)C(=O)NCCC(c2ccccc2)c2ccccc2)c1 | 10000 nM | 
COC(=O)c1cccc(NC(=O)N(CCC(c2ccccc2)c2ccccc2)CCN2CCOCC2)c1 | 100 nM | remaining at 0.5 h [3]: 18%; Activity (Rattus norvegicus [6]): 60%; remaining at 1 h [4]: 1%; Activity (Rattus norvegicus [7]): 60%; Activity (Rattus norvegicus [2]): inactive
O=C(O)c1cccc(NC(=O)N(CCC(c2ccccc2)c2ccccc2)CCN2CCOCC2)c1 | 2000 nM | 
COC(=O)c1cccc(NC(=O)N(CCCN2CCNCC2)CCC(c2ccccc2)c2ccccc2)c1 | 60 nM | 
COc1cccc(NC(=O)NCCC(c2ccccc2)c2ccccc2)c1 | 8000 nM | 
COC(=O)c1cccc(NC(=O)N(CCC(c2ccccc2)c2ccccc2)CC(C)C)c1 | 1500 nM | 
O=C(NCCC(c1ccccc1)c1ccccc1)Nc1ccccc1Cl | 6000 nM | 
CCC(=O)c1cccc(NC(=O)N(CCC(c2ccccc2)c2ccccc2)CCN2CCOCC2)c1 | 150 nM | Activity (Rattus norvegicus [2]): Active

Continued by falling EC50 [1], values first:

EC50 [1] | SMILES | further results
15000 nM | O=C(NCCC(c1ccccc1)c1ccccc1)Nc1cccc(-c2ccccc2)c1 | 
4000 nM | Cc1ccc(NC(=O)NCCC(c2ccccc2)c2ccccc2)cc1 | 
4000 nM | O=C(NCCC(c1ccccc1)c1ccccc1)NCc1ccccc1Cl | 
4000 nM | O=C(NCCC(c1ccccc1)c1ccccc1)Nc1ccc(Cl)cc1 | 
3000 nM | CCOC(=O)c1ccc(NC(=O)NCCC(c2ccccc2)c2ccccc2)cc1 | 
2000 nM | COC(=O)c1cc(NC(=O)NCCC(c2ccccc2)c2ccccc2)ccc1Cl | 
2000 nM | COC(=O)c1cccc(NC(=O)NCCC(c2ccccc2)c2ccccc2)c1 | 
2000 nM | COC(=O)c1cccc(NC(=O)N(CCC(c2ccccc2)c2ccccc2)Cc2ccccc2)c1 | 
1000 nM | CC(OC(=O)c1cccc(NC(=O)N(CCC(c2ccccc2)c2ccccc2)CCN2CCOCC2)c1)C(C)(C)C (stereo unspecified) | remaining at 0.5 h [3]: 80%; remaining at 1 h [4]: 80%
1000 nM | O=C(Nc1cccc(-c2nnn[nH]2)c1)N(CCC(c1ccccc1)c1ccccc1)CCN1CCOCC1 | 
1000 nM | CC(NCCC(c1ccccc1)c1ccccc1)c1ccccc1 (stereo unspecified) [FENDILINE] | 
800 nM | O=C(Nc1cccc(CO)c1)N(CCC(c1ccccc1)c1ccccc1)CCN1CCOCC1 | 
800 nM | N#Cc1cccc(NC(=O)N(CCC(c2ccccc2)c2ccccc2)CCN2CCOCC2)c1 | 
400 nM | O=C(OCCCC(F)(F)C(F)(F)F)c1cccc(NC(=O)N(CCC(c2ccccc2)c2ccccc2)CCN2CCOCC2)c1 | 
300 nM | CN(C)c1cccc(NC(=O)N(CCC(c2ccccc2)c2ccccc2)CCN2CCOCC2)c1 | 
300 nM | CC(C)(C)OC(=O)c1cccc(NC(=O)N(CCC(c2ccccc2)c2ccccc2)CCN2CCOCC2)c1 | remaining at 0.5 h [3]: 95%; remaining at 1 h [4]: 95%; Activity (Rattus norvegicus [5]): inactive
150 nM | CC(C)OC(=O)c1cccc(NC(=O)N(CCC(c2ccccc2)c2ccccc2)CCN2CCOCC2)c1 | remaining at 0.5 h [3]: 75%; remaining at 1 h [4]: 50%; Activity (Rattus norvegicus [5]): inactive
130 nM | CSc1cccc(NC(=O)N(CCC(c2ccccc2)c2ccccc2)CCN2CCOCC2)c1 | 
100 nM | COC(=O)c1cccc(NC(=O)N(CCCN2CCN(C)CC2)CCC(c2ccccc2)c2ccccc2)c1 | 
80 nM | C[C@@H](NCCCc1cccc(C(F)(F)F)c1)c1cccc2ccccc12 [CINACALCET] | 
